Experimental data: ChEMBL document CHEMBL5046229 (Eur J Med Chem, 2022)
The source made the active and inactive calls. The rule behind the calls is not given here.

Experiments:
[1] = test system: SET2; experiment: Inhibition of AKT phosphorylation in human SET2 cells assessed as change in phosphorylated Akt level at 10 uM for 30 minutes in absence of PDGF by western blot analysis relative to control; set-up: scale not given: the % may be the effect or the level left
[2] = test system: Spleen; experiment: Effect of MAPK signalling pathway in JAK2V6175F transgenic myelofibrosis C57BL/6 mouse spleen assessed as reduction in ERK1/2 phosphorylation at 325 mg/kg, po daily for 5 days by flow cytometry analysis; type: functional, organism-based; details: time 5.0 day
Outline: (§1)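 JAK2V617F bone-marrow-transplant MF mice were dosed 325 mg/kg orally daily for 5 days, then sacrificed. Isolated cells stained intracellularly with APC-conjugated anti-pAKT (S473) or anti-pERK1/2 (T202/Y204). Mean fluorescence intensity measured by flow cytometry. Vehicle n=6, treated n=4; mean ± s.e.m., Welch's t-test.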

[3] = Drug concentration in JAK2V6175 transgenic myelofibrosis C57BL/6 mouse bone marrow at 325 mg/kg, po measured after 4 hrs by LC-MS/MS analysis; type: ADME, organism-based; details: read-out: Ct
Outline: (§2)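 Mice received a single oral dose of 325 mg/kg (n=4 per compound). Blood, spleen and bone marrow taken about 4 h later and homogenized. Extracts centrifuged at 10,000 × g and separated by reverse-phase C18 UPLC (0.1% formic acid water/acetonitrile gradient). Parent and metabolites quantified by MRM LC-MS/MS against internal-standard calibration (0.02–160 ng/mL, r² ≥ 0.99). Synthesized metabolite standards used for confirmation. Levels given as ng/g, mean ± SEM.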

[4] = test system: Spleen; experiment: Effect of MAPK signalling pathway in JAK2V6175 transgenic myelofibrosis C57BL/6 mouse spleen assessed as reduction in […] phosphorylation at 325 mg/kg, po administered daily for 5 days by flow cytometry analysis; type: functional, organism-based; details: time 5.0 day
Outline: as §1

[5] = Drug metabolism in JAK2V6175 transgenic myelofibrosis C57BL/6 mouse bone marrow at 325 mg/kg, po assessed as metabolite formation measured after 4 hrs by LC-MS/MS analysis; type: ADME, organism-based; details: in vivo
Outline: as §2

[6] = test system: A-375; experiment: Antiproliferative activity against human A-375 cells assessed as reduction in cell viability measured after 72 hrs by CellTiter-Fluor cell viability assay; type: functional, cell-based; details: A-375, 72 h
Outline: (§3)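 Cells grown in DMEM or RPMI 1640 with 10% FBS (20% for SET-2), 37 °C, 5% CO₂. About 500–1,000 cells/well seeded and incubated 24 h, then exposed to final concentrations of 0.1–20 μM for 72 h. Viability read by fluorescence (CellTiter-Fluor). IC₅₀ calculated from 3 independent experiments in duplicate wells, reported as mean ± SEM.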

[7] = Drug concentration in JAK2V6175 transgenic myelofibrosis C57BL/6 mouse blood at 325 mg/kg, po measured after 4 hrs by LC-MS/MS analysis; type: ADME, organism-based; details: whole blood, read-out: Ct
Outline: as §2

[8] = test system: SET-2; experiment: Antiproliferative activity against human SET-2 cells assessed as reduction in cell viability measured after 72 hrs by CellTiter-Fluor cell viability assay; type: functional, cell-based; details: SET-2, 72 h
Outline: as §3

[9] = Drug metabolism in JAK2V6175 transgenic myelofibrosis C57BL/6 mouse spleen at 325 mg/kg, po assessed as metabolite formation measured after 4 hrs by LC-MS/MS analysis; type: ADME, organism-based; details: in vivo
Outline: as §2

[10] = test system: Spleen; experiment: Effect of PI3K signalling pathway in JAK2V6175 transgenic myelofibrosis C57BL/6 mouse spleen assessed as reduction in AKT phosphorylation at 325 mg/kg, po administered daily for 5 days by flow cytometry analysis; type: functional, organism-based; details: time 5.0 day
Outline: as §1

[11] = test system: D54 cell line; experiment: Antiproliferative activity against human D54 cells assessed as reduction in cell viability measured after 72 hrs by CellTiter-Fluor cell viability assay; type: functional, cell-based; details: D54, 72 h
Outline: as §3

[12] = Drug metabolism in JAK2V6175 transgenic myelofibrosis C57BL/6 mouse blood at 325 mg/kg, po assessed as metabolite formation measured after 4 hrs by LC-MS/MS analysis; type: ADME, organism-based; details: in vivo
Outline: as §2

[13] = Drug concentration in JAK2V6175 transgenic myelofibrosis C57BL/6 mouse spleen at 325 mg/kg, po measured after 4 hrs by LC-MS/MS analysis; type: ADME, organism-based; details: read-out: Ct
Outline: as §2

[14] = test system: A-375; experiment: Inhibition of ERK phosphorylation in human A-375 cells assessed as change in phosphorylated ERK level at 10 uM for 30 minutes in presence of PDGF by western blot analysis relative to control; type: cell-based; set-up: scale not given: the % may be the effect or the level left
Outline: (§4)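 A375 and D54 cells grown in DMEM with 10% FBS; SET-2 in RPMI with 20% FBS. Cells treated 30 min at 10 μM; A375 and D54 also received PDGF 50 ng/ml, which was omitted for SET-2. Cells lysed in RIPA with protease and phosphatase inhibitors, then SDS-PAGE/western blot for pAKT S473, pERK1/2 T202/Y204, total AKT and total ERK. Densitometry of phospho signal normalized to total protein, expressed as % of control. 3 independent experiments, mean ± SEM.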

[15] = test system: D54 cell line; experiment: Inhibition of ERK phosphorylation in human D-54 cells assessed as change in phosphorylated ERK level at 10 uM for 30 minutes in presence of PDGF by western blot analysis relative to control; type: cell-based; set-up: scale not given: the % may be the effect or the level left
Outline: as §4

[16] = test system: Mus musculus; experiment: Antitumor activity against JAK2V6175 transgenic myelofibrosis C57BL/6 mouse cancer model assessed as reduction in spleen weight at 325 mg/kg, po administered daily for 5 days; set-up: scale not given: the % may be the effect or the level left; details: time 5 day
[17] = test system: D54 cell line; experiment: Inhibition of AKT phosphorylation in human D-54 cells assessed as change in phosphorylated Akt level at 10 uM for 30 minutes in presence of PDGF by western blot analysis relative to control; type: cell-based; set-up: scale not given: the % may be the effect or the level left
Outline: as §4

[18] = test system: SET2; experiment: Inhibition of ERK phosphorylation in human SET2 cells assessed as change in phosphorylated ERK level at 10 uM for 30 minutes in absence of PDGF by western blot analysis relative to control; set-up: scale not given: the % may be the effect or the level left
[19] = test system: Mus musculus; experiment: Antitumor activity against JAK2V6175 transgenic myelofibrosis C57BL/6 mouse cancer model assessed as reduction in spleen volume at 325 mg/kg, po administered daily for 4 days by magnetic resonance imaging analysis; type: functional, organism-based; details: time 4.0 day
Outline: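 Lethally irradiated C57BL/6 female recipients received 5 million mixed bone marrow cells (Mx1-Cre; JAK2V617F donor with WT, 1:9) and polyI:C twice 2 weeks after transplant. 325 mg/kg by oral gavage daily. Spleen volume by anatomic MRI at 7T after 4 days. Vehicle n=5, treated n=4; mean ± s.d., Welch's t-test.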

[20] = test system: Spleen; experiment: Effect in JAK2V6175 transgenic myelofibrosis C57BL/6 mouse spleen assessed as reduction in ERK1/2 phosphorylation at 325 mg/kg, po administered daily for 5 days by flow cytometry analysis; details: time 5.0 day
[21] = test system: A-375; experiment: Inhibition of AKT phosphorylation in human A-375 cells assessed as change in phosphorylated Akt level at 10 uM for 30 minutes in presence of PDGF by western blot analysis relative to control; type: cell-based; set-up: scale not given: the % may be the effect or the level left
Outline: as §4

[22] = molecular target: Phosphatidylinositol 4,5-bisphosphate 3-kinase catalytic subunit alpha isoform (Homo sapiens, UniProt P42336); experiment: Inhibition of human PI3Kalpha by TR-FRET based Adapta assay
[23] = molecular target: Phosphatidylinositol 4,5-bisphosphate 3-kinase catalytic subunit gamma isoform (Homo sapiens, UniProt P48736); experiment: Inhibition of human PI3Kgamma by TR-FRET based Adapta assay
[24] = molecular target: Phosphatidylinositol 4,5-bisphosphate 3-kinase catalytic subunit beta isoform (Homo sapiens, UniProt P42338); experiment: Inhibition of human PI3Kbeta by TR-FRET based Adapta assay
[25] = molecular target: T1, Phosphatidylinositol 4,5-bisphosphate 3-kinase catalytic subunit delta isoform (Homo sapiens, UniProt O00329); experiment: Inhibition of human PI3Kdelta by TR-FRET based Adapta assay
T1 sequence (O00329 whole entry): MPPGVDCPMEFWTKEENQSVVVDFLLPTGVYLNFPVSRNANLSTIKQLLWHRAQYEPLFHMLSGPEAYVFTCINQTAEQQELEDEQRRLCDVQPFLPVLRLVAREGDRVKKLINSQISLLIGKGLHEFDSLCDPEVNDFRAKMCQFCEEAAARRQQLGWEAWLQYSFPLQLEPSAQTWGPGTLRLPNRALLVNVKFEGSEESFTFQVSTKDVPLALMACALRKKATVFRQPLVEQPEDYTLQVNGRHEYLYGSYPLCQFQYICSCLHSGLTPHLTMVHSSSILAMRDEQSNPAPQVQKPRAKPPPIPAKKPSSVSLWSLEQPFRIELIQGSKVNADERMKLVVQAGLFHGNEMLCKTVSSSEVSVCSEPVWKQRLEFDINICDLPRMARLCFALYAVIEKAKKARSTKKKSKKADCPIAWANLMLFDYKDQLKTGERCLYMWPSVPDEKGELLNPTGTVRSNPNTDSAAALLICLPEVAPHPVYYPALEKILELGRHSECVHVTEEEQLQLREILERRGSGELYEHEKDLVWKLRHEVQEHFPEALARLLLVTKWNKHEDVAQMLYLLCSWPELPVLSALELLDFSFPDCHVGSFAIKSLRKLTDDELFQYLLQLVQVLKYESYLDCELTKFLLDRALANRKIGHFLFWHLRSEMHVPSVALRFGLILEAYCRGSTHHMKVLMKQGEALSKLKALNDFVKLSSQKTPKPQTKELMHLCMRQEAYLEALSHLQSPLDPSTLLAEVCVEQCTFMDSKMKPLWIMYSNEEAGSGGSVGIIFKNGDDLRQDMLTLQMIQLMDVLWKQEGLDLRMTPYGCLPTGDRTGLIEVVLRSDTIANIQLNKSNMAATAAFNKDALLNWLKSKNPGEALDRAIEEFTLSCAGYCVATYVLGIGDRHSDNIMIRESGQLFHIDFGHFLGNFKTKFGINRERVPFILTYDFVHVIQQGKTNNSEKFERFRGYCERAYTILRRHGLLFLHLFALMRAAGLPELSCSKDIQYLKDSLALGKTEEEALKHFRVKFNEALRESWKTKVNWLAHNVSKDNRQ

[26] = molecular target: Dual specificity mitogen-activated protein kinase kinase 1 (Homo sapiens, UniProt Q02750); experiment: Inhibition of human MEK-1 by Lanthascreen TR-FRET assay
Chain of Dual specificity mitogen-activated protein kinase kinase 1 (Q02750 whole entry): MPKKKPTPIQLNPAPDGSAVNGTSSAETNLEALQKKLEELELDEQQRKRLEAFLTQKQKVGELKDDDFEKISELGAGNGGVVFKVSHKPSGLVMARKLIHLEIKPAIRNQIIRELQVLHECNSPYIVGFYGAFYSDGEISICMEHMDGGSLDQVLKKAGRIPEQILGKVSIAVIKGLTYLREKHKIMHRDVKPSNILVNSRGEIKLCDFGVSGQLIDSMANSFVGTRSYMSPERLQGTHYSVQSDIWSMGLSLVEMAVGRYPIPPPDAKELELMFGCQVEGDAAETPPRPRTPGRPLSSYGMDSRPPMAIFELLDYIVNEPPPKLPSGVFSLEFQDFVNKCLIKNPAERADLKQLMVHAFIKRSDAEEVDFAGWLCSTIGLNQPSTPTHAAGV

Chain of Phosphatidylinositol 4,5-bisphosphate 3-kinase catalytic subunit gamma isoform (P48736 whole entry, canonical isoform): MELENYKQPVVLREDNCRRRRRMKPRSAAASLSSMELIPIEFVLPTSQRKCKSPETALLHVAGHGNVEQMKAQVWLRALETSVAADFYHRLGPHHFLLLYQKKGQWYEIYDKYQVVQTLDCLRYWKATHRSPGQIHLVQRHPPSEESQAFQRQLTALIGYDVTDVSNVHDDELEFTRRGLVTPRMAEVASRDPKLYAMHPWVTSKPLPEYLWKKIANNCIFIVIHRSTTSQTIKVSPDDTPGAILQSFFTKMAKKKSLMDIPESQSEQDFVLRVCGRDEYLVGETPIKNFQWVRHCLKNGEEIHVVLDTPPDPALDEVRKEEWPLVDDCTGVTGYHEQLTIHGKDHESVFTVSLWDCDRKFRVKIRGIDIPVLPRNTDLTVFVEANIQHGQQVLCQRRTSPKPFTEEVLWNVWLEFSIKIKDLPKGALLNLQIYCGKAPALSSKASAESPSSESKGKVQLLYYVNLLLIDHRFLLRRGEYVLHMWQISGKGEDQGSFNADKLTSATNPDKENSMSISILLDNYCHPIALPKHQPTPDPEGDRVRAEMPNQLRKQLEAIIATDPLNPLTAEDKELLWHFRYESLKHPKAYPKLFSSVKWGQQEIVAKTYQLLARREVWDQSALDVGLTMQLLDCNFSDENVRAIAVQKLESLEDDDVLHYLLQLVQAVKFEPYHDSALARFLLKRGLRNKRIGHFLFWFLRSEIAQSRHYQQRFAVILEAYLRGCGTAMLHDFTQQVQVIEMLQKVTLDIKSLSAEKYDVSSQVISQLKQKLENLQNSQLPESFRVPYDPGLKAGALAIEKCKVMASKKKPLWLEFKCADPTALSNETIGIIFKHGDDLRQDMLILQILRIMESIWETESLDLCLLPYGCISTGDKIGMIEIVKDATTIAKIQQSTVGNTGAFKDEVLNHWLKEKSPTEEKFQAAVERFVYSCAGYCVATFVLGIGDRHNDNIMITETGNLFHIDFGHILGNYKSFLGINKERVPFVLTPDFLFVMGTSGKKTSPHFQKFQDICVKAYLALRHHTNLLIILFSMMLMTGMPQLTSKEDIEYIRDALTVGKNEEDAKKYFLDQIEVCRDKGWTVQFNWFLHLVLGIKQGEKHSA
Chain of Phosphatidylinositol 4,5-bisphosphate 3-kinase catalytic subunit beta isoform (P42338 whole entry, canonical isoform): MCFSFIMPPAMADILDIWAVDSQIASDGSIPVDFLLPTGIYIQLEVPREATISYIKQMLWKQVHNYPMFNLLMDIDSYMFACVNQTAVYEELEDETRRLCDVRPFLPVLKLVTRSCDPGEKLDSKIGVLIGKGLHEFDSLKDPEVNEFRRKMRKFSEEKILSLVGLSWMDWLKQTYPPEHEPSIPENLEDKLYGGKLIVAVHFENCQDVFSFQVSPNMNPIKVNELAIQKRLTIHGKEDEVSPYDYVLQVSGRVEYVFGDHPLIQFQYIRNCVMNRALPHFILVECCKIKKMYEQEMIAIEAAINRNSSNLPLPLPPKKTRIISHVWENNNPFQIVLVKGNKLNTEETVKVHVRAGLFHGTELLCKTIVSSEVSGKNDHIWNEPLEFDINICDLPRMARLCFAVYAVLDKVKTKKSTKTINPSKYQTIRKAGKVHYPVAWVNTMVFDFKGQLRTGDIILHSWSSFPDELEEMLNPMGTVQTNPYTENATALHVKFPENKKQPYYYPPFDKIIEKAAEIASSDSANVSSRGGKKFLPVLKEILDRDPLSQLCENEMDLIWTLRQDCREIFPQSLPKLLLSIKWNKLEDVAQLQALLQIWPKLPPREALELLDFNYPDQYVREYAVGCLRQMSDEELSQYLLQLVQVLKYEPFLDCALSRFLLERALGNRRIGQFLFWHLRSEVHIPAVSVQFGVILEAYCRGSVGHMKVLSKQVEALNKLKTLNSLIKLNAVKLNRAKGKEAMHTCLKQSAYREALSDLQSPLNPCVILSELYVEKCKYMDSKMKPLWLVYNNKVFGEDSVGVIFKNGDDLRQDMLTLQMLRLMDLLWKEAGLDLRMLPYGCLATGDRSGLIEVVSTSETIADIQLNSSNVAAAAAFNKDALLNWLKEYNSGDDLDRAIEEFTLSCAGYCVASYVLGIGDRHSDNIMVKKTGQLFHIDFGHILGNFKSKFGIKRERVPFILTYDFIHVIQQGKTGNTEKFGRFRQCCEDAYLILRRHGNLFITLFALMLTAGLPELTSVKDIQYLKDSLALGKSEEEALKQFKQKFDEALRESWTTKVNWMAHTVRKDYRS
Chain of Phosphatidylinositol 4,5-bisphosphate 3-kinase catalytic subunit alpha isoform (P42336 whole entry, canonical isoform): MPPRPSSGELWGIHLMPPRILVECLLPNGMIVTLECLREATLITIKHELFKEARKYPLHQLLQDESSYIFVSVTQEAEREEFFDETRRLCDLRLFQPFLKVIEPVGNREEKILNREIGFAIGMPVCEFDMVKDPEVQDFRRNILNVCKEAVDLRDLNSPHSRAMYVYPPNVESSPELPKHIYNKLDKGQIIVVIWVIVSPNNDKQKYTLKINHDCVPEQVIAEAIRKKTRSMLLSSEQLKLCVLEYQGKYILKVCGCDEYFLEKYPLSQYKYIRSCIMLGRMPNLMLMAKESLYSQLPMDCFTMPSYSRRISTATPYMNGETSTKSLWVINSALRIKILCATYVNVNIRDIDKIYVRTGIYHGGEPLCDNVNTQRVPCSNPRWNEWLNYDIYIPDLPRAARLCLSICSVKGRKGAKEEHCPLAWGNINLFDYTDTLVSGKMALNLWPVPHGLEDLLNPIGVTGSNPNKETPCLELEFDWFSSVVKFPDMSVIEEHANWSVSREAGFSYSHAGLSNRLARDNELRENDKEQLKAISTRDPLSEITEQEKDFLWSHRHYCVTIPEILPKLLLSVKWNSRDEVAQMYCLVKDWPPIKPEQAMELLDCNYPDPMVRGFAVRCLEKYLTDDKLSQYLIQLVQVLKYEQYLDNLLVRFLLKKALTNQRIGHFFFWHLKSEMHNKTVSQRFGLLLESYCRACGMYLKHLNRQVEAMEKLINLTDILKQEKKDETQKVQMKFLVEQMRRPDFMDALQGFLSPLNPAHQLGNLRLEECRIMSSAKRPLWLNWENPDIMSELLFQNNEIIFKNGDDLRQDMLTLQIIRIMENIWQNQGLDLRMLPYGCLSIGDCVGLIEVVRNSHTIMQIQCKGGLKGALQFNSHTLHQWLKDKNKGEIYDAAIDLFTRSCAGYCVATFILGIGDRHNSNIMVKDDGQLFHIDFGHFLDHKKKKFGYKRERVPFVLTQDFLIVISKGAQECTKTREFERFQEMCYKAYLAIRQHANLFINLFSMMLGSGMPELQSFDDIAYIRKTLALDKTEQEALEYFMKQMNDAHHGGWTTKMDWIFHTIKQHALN

Structure (SMILES)	Activity [1] [%]	inhibition [2]	concentration at 4 h [3] [ng/g]	inhibition [4]	Drug metabolism [5]	IC50 [6] [µM]	concentration at 4 h [7] [ng/g]	IC50 [8] [µM]	Drug metabolism [9]	inhibition [10]	IC50 [11] [µM]	Drug metabolism [12]	concentration at 4 h [13] [ng/g]	Activity [14] [%]	Activity [15] [%]	Activity [16] [%]	Activity [17] [%]	Activity [18] [%]	Activity [19]	inhibition [20]	other results
O=C(NOCCOCCOCCOCCN(CCO)c1nc(N2CCOCC2)nc(-n2c(C(F)F)nc3ccccc32)n1)c1ccc(F)c(F)c1Nc1ccc(I)cc1F	54.8	Active	2000	Active	Metabolite_Detected	8.5	2000	7	Metabolite_Detected	Active	9.9	Metabolite_Detected	2000	96	87.3	53	65.3	90	Active	Active	Activity [21]: 70.8%
O=C(NOCCOCCOCCOCCNc1nc(N2CCOCC2)nc(-n2c(C(F)F)nc3ccccc32)n1)c1ccc(F)c(F)c1Nc1ccc(I)cc1F	28.9	Active	2000	Active	Metabolite_Detected	10.7	2000	10.7	Metabolite_Detected	Active	17.3	Metabolite_Detected	2000	85.5	66.4	35	22.5	76.8	Active	Active	IC50 [22]: 130 nM; IC50 [23]: 2740 nM; IC50 [24]: 1540 nM; IC50 [25]: 236 nM; IC50 [26]: 124 nM; Activity [21]: 23.7%
